# Bioassay records (PubChem BioAssay)
# Hits are enriched below; roughly 4.8% of the tested compounds scored in any of these assays.
# NALP1 inh – blocks the NALP1 inflammasome reconstituted in yeast; inhibition, % at 10 µM; S. cerevisiae NALP1/ASC/caspase-1 growth, X-gal OD620, 72 h; 280,000 tested, 0.61% active; in the data active = inhibition mostly above about 24%, no sharp cut-off; inactive = mostly below about 32%
# ALR H2O2 inh – inhibitors of human sulfhydryl oxidase ALR; P55789; purified ALR, DTT oxidation, H2O2 HRP-luminol luminescence; inhibition, % (concentration not given with the values); 290,000 tested, 3.8% active; AID 485317;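 active = mean replicate inhibition above about 79%, with every replicate also reaching it, limit read from the data; inconclusive = only one of the two criteria met; inactive = mean below limit and not every replicate reaching it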
# Target sequence (P55789 whole entry, looked up): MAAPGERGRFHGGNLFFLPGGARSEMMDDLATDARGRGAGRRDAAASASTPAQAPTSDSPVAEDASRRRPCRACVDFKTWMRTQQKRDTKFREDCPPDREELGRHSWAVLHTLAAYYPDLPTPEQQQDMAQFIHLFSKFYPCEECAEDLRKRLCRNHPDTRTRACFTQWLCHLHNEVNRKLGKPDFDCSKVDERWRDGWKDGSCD
# UCH37 DUB inh – blocks the human deubiquitinase UCH37. Q9Y5K5. purified proteasome/UCH37, Ub-AMC cleavage fluorescence. inhibition, % (no concentration beside the values). 330,000 tested, 0.33% active;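 active = mean inhibition over replicate wells above about 20%, limit read from the data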;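 also: 0% = compound-free wells with enzyme and 100% = wells lacking proteasome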
#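 Material: human UCH37 enzyme supplied as purified proteasome complex / Amount: 0.15 nM proteasome as dispensed / Buffer or medium: pH 7.4 Tris-HCl (50 mM) with ovalbumin, ATP-MgCl2, DTT / Times: preincubation 30 min, reaction 25 min, room temperature / Technique: AMC fluorescence from Ub-AMC cleavage, excitation 355 nm, emission 460 nm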
# Calb FLC – affects C. albicans growth with fluconazole; growth inhibition, % (test concentration not listed); AID 1979; 300,000 tested, 0.57% active; C. albicans CaCi-2 + fluconazole, Alamar Blue growth, 48 h;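 active = growth inhibition above about 58% in most replicates, limit read from the data, passing the limit was not always enough; inconclusive = exactly half the replicates above a set limit; inactive = most replicates below a set limit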;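 also: all wells also contain fluconazole at 8 µg/ml as a sub-toxic cotreatment; 0% = median of DMSO wells and 100% = median of geldanamycin control wells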
# ATG4B inhibitor – ATG4B (human) cysteine protease inhibition; Q9Y4P1; ATG4B cleavage of LC3-PLA2, NBD-HPC fluorescence, 1 h; inhibition, % at 8.33 µM; 340,000 tested, 0.51% active; in the data active = inhibition above about 40%
# NALP3 yeast inh – inhibitors of NALP3 inflammasome in yeast; Yeast reconstituted NLRP3/ASC/caspase-1, beta-gal luminescence, 24 h; inhibition, % at 10 µM; 330,000 tested, 0.39% active;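 active = inhibition of 50% or more; inactive = inhibition below 50%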;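 also: plate controls were induced DMSO wells for no effect and uninduced yeast grown without galactose for full effect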
# The depositor's hits bear a star; ? = inconclusive; nt = no result given.
SMILES,NALP1 inh,ALR H2O2 inh,UCH37 DUB inh,Calb FLC,ATG4B inhibitor,NALP3 yeast inh
Cc1nc(-c2ccc(NC(=O)C3CC3)cc2)cs1,16.8,66.9,6.2,-17.1,-2.6,21.5
O=C(NN=Cc1ccoc1)c1ccccc1,nt,nt,1.2,nt,nt,nt
O=C(O)c1cc(N/N=C/C=C/c2ccccc2)ccc1Cl,-9.4,98.8*,nt,24.2,-3.9,-7.6
Cc1ccc(NC(=O)Nc2ccccc2)nc1,nt,1.3,1.6,1.6,-9.9,23.9
Cc1ccc2nc(SCC(=O)Nc3cccc(Cl)c3)nc(=O)n2c1,nt,97.3*,0.3,12.8,-7.8,8.8
Cc1cc(C(=O)c2cccs2)c(N)s1,0.4,99.4*,4.8,35.4,-14.7,8.2
O=C1/C(=C/c2cccnc2)Oc2cc(OS(=O)(=O)c3ccc(Cl)cc3)ccc21,40.7*,-2.0,5.5,-6.7,6.0,15.0
CCOC(=O)c1[nH]c2ccc(F)cc2c1NC(=O)C(C)N1CCc2cc(OC)c(OC)cc2C1 (centres undefined),31.0*,nt,-15.9,6.4,-24.5,-7.8
CCOC(=O)Cn1c(=O)oc2cc(S(=O)(=O)Nc3cc(OCC)ccc3OCC)ccc21,8.3,nt,4.1,nt,-6.6,5.8
Cc1ccc(C(=O)NC(=S)NNC(=O)CC#N)cc1,6.5,99.2*,1.6,109.2*,-9.9,-1.9
Cc1cc(C)c(S(=O)(=O)N=C2C=C(Sc3ncn[nH]3)C(=O)c3ccccc32)cc1C,nt,nt,30.7*,nt,nt,nt
CC(C)c1ccc(OCC(=O)Nc2cccc(C(=O)Nc3ccccc3C(=O)O)c2)cc1,1.6,97.6*,3.9,75.9*,13.9,15.7
COc1ccc(NC(=S)NN(C)C(=S)Nc2ccc(OC)cc2)cc1,21.7,99.1*,2.8,-13.0,-3.1,20.2
O=C1N=NC(=O)N1c1ccccc1,17.4,87.5*,0.7,nt,-2.0,-1.9
CCCCNC(=O)c1c(O)c2cccc3c2n(c1=O)CCC3,-0.2,-15.6,1.8,3.2,-1.4,3.5
O=C(CSc1ncnc2sc3c(c12)CCC3)N1CCOCC1,12.5,-20.8,0.1,-3.2,12.3,2.4
O=C(NN=Cc1c[nH]c2ccccc12)c1ccc2c(c1)OCCO2,nt,nt,4.4,nt,nt,nt
O=C(NCc1ccncc1)C(=O)NCC(c1ccco1)N1CCN(c2ccc(F)cc2)CC1 (centres undefined),-0.6,94.2*,4.2,-9.1,-6.1,18.2
N#C/C(=C\c1cc2c(cc1Br)OCO2)C(=O)NCC1CCCO1 (centres undefined),27.4,97.6*,2.2,-30.4,-1.2,21.8
O=C(Nc1nc2ccc(Cl)cc2s1)c1ccco1,-7.3,-3.3,-16.2,-15.0,1.7,20.1
CCn1c(C)nc2cc(C(=O)N/N=C/c3cccc(O)c3O)ccc21,8.9,99.0*,nt,22.5,12.2,11.8
O=C(/C=C/c1ccco1)Nc1cccc(C(=O)Nc2ccccc2C(=O)O)c1,-7.0,95.2*,6.3,-1.3,32.5,-11.8
Cc1cc(C(F)(F)F)nn1Cc1n[nH]c(=S)n1Cc1ccccc1,-12.2,81.6*,1.0,0.2,-2.2,12.7
Nc1nnc(-c2cc3ccccc3oc2=O)s1,-15.9,nt,-141.3,4.8,-1.1,-12.3
N#C/C(=C\c1ccco1)C(=O)NCC1CCCO1 (centres undefined),18.3,0.1,15.2,-1.1,2.2,15.0
SMILES,NALP1 inh,ALR H2O2 inh,UCH37 DUB inh,Calb FLC,ATG4B inhibitor,NALP3 yeast inh
CCOC1=C/C(=C/c2c(N)n3nc(-c4ccccc4)sc3nc2=O)C=CC1=O,-9.4,nt,6.9,37.3,21.2,-36.5
Cc1ccc(C(=O)OCC(=O)NC(C)C)cc1S(=O)(=O)N1CCOCC1,23.8*,-49.0,4.1,-3.7,6.2,9.5
O=C(C=NO)Nc1cccnc1,nt,nt,-0.2,nt,nt,nt
COc1ccc(C=NNC(=O)c2cccc(Br)c2)cc1COc1ccccn1,nt,nt,1.9,nt,nt,nt
CCOc1ccc(Nc2nc(NCC3CCCO3)c3ccccc3n2)cc1 (centres undefined),10.5,22.4,-7.8,98.9*,8.6,17.9
CC(C1CC2CCC1C2)n1c(COc2ccccc2F)nnc1SCC(N)=O (centres undefined),24.4,-1.1,2.9,5.8,23.9,13.7
Cc1c(CCC(=O)O)c(=O)oc2cc3occ(-c4ccc(Cl)cc4)c3cc12,-1.4,7.8,-28.5,28.3,7.3,20.4
Cc1ccc(C(=O)c2coc3ccc(O)c(Cl)c23)cc1,13.3,97.5*,3.1,21.4,-4.9,37.2
O=C(C[n+]1ccccc1)NN=Cc1ccco1,nt,nt,1.9,nt,nt,nt
